pIC50: −log10 of the molar value.
What was measured:
[1] = target: Acetylcholinesterase (Electrophorus electricus, UniProt O42275); assay: Inhibition of electric eel AChE incubated for 15 mins using […] substrate by colorimetric Ellman's method
[2] = target: Cholinesterase (Equus caballus, UniProt P81908); assay: Inhibition of equine serum butyrylcholine esterase incubated for 15 mins using S-butyrylthiocholine chloride substrate by colorimetric Ellman's method
[3] = Selectivity index, ratio of IC50 for equine serum butyrylcholine esterase to IC50 for electric eel AChE
[4] = Stability in Sprague-Dawley rat liver microsomes assessed as parent compound remaining at 2 uM measured 10 mins after microsomal reactions termination at pH 7.4 pre-incubated in presence of NADPH regenerating system by LC-MS method; type: ADME; conditions: read-out: Stability
How it was run: (§1)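 Compound added (2 µM final, from DMSO stock), 37 °C; time-0 aliquot and reaction quenched with ice-cold acetonitrile (acetaminophen internal standard) at 10 min, or 30 min for some compounds. Single time-point design; LC-MS (Q-Tof) analysis.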

[5] = Half life in Sprague-Dawley rat liver microsomes at 2 uM at pH 7.4 pre-incubated in presence of NADPH regenerating system measured 10 mins after microsomal reactions termination by LC-MS method; type: ADME; how it was run: as §1
[6] = in vitro; conditions: PAMPA, pH 7.4
[7] = tested on: Liver microsome; assay: Drug metabolism in Sprague-Dawley rat liver microsomes assessed as formation of monohydroxylated metabolite at 2 uM at pH 7.4 pre-incubated in presence of NADPH regenerating system measured after 10 to 30 mins by LC-MS method; type: ADME; conditions: pH 7.4, 2 µM; how it was run: as §1
[8] = Half life in Sprague-Dawley rat liver microsomes at 2 uM at pH 7.4 pre-incubated in presence of NADPH regenerating system measured 30 mins after microsomal reactions termination by LC-MS method; type: ADME
[9] = tested on: Liver microsome; assay: Drug metabolism in Sprague-Dawley rat liver microsomes assessed as formation of desmethylated metabolite at 2 uM at pH 7.4 pre-incubated in presence of NADPH regenerating system measured after 10 to 30 mins by LC-MS method; type: ADME; conditions: pH 7.4, 2 µM; how it was run: as §1
[10] = Stability in Sprague-Dawley rat liver microsomes assessed as parent compound remaining at 2 uM measured 30 mins after microsomal reactions termination at pH 7.4 pre-incubated in presence of NADPH regenerating system by LC-MS method; type: ADME; conditions: read-out: Stability
[11] = Retention time of the compound by HPLC-UV method; type: physicochemical

Chain of Cholinesterase (P81908 whole entry): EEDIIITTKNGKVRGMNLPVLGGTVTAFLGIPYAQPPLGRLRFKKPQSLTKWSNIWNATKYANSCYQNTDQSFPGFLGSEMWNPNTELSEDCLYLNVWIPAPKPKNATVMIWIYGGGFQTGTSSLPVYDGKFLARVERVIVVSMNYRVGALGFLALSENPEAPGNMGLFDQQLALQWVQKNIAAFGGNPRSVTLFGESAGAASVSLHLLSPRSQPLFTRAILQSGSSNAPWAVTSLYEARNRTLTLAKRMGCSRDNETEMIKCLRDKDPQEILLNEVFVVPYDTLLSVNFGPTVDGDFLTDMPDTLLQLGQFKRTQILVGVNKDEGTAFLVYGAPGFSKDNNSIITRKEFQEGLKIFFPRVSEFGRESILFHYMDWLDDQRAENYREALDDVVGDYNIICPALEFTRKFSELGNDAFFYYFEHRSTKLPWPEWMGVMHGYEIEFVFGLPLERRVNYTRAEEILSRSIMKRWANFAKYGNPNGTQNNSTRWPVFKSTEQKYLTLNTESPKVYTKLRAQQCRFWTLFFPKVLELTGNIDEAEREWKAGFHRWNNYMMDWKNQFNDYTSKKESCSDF
Chain of Acetylcholinesterase (O42275 whole entry): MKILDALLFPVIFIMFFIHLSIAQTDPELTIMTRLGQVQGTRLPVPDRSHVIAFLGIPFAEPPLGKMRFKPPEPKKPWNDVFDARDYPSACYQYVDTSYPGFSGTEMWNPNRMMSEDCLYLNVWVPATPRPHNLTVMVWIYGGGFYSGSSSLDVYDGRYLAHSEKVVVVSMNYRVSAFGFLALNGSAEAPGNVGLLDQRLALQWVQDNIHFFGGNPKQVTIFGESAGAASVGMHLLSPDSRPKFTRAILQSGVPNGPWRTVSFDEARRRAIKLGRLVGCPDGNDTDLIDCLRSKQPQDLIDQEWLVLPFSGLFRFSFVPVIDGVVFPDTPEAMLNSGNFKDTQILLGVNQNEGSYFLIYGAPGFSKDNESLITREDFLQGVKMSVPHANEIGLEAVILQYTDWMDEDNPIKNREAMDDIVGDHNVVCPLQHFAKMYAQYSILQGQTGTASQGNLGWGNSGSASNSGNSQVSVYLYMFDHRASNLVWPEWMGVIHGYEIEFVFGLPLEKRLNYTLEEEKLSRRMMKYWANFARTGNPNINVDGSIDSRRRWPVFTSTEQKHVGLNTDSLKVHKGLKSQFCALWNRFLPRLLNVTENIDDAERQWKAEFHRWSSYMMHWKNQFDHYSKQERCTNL

| Compound | pIC50 [1] | pIC50 [2] | Ratio IC50 [3] | further results |
| --- | --- | --- | --- | --- |
| CCN(CC)C(=O)Oc1ccc2c(c1)O/C(=C\c1ccc(OCCN3CCCCC3)cc1)C2=O | 6.19 | 5.14 | 11 | remaining at 10 min, 2 µM [4]: 44.3%; half-life at 2 µM [5]: 8.5 min; Retention_time: 4.2 min; Papp [6]: 16.1 ×10⁻⁶ cm/s |
| CCN(CC)C(=O)Oc1ccc2c(c1)O/C(=C\c1ccc(OCCN3CCCC3)cc1)C2=O | 6.11 | 5.13 | 9.5 | – |
| CCN(CC)C(=O)Oc1ccc(/C=C2\Oc3cc(OC)ccc3C2=O)cc1 | 4.96 | < 4.00 | – | – |
| CCN(CC)C(=O)Oc1ccc2c(c1)O/C(=C\c1ccc(OCCN(C)C)cc1)C2=O | 5.26 | 5.01 | 1.78 | – |
| O=C1/C(=C/c2ccc(OCCN3CCCC3)c(Cl)c2)Oc2cc(O)ccc21 | 6.54 | 5.00 | 34.3 | – |
| COc1ccc2c(c1)O/C(=C\c1ccc(OCCCN(C)C)cc1Cl)C2=O | 4.82 | 4.47 | 2.26 | – |
| COc1ccc2c(c1)O/C(=C\c1ccc(OCCN3CCCC3)cc1)C2=O | 6.26 | 4.99 | 18.7 | remaining at 10 min, 2 µM [4]: 25.3%; half-life at 2 µM [5]: 5.1 min; Drug metabolism [7]: metabolite_detected; Retention_time: 3.6 min; Papp [6]: 24.7 ×10⁻⁶ cm/s |
| COc1cc(/C=C2\Oc3cc(OCCN4CCCCC4)ccc3C2=O)cc(OC)c1OC | 6.37 | 5.21 | 14.6 | half-life at 2 µM [8]: 43.8 min; Drug metabolism [7]: metabolite_detected; Drug metabolism [9]: metabolite_detected; remaining at 0.5 h, 2 µM [10]: 61.9%; Retention_time: 3.7 min; Papp [6]: 21.3 ×10⁻⁶ cm/s |
| COc1ccc2c(c1)O/C(=C\c1ccc(OCCN(C)C)c(Cl)c1)C2=O | 5.88 | 4.95 | 8.35 | – |
| COc1ccc(/C=C2\Oc3cc(OCCN(C)C)ccc3C2=O)cc1 | 4.92 | 4.60 | 2.1 | – |
| COc1ccc(/C=C2\Oc3cc(OC)ccc3C2=O)cc1 | < 4.00 | < 4.00 | – | remaining at 10 min, 2 µM [4]: 41.4%; half-life at 2 µM [5]: 7.9 min; Retention_time: 3.9 min; Papp [6]: 9.8 ×10⁻⁶ cm/s |
| CCN(CC)C(=O)Oc1ccc2c(c1)O/C(=C\c1ccc(OC)cc1)C2=O | < 4.00 | 4.90 | – | – |
| COc1ccc(/C=C2\Oc3cc(O)ccc3C2=O)cc1 | < 4.00 | < 4.00 | – | – |
| Cn1c(=O)c2[nH]cnc2n(C)c1=O.O [THEOPHYLLINE] | – | – | – | Retention_time [11]: 3.4 min |
| COc1cc(/C=C2\Oc3cc(OCCCN(C)C)ccc3C2=O)cc(OC)c1OC | 5.01 | < 4.00 | – | – |
| CCN(CC)c1ccc(/C=C2\Oc3cc(O)ccc3C2=O)cc1 | < 4.00 | < 4.00 | – | – |
| CCN(CC)c1ccc(/C=C2\Oc3cc(OC)ccc3C2=O)cc1 | < 4.00 | < 4.00 | – | – |
| CN(C)c1ccc(/C=C2\Oc3cc(O)ccc3C2=O)cc1 | < 4.00 | < 4.00 | – | – |
| COc1ccc(/C=C2\Oc3cc(OCCCN(C)C)ccc3C2=O)cc1 | 4.80 | 4.51 | 1.99 | – |
| O=C1/C(=C/c2ccc(OCCN3CCCCC3)cc2)Oc2cc(O)ccc21 | 5.65 | < 4.00 | – | Retention_time: 3.6 min; Papp [6]: 10 ×10⁻⁶ cm/s |
| CN(C)CCOc1ccc(/C=C2\Oc3cc(O)ccc3C2=O)cc1 | 5.26 | < 4.00 | – | – |
| COc1ccc2c(c1)O/C(=C\c1ccncc1)C2=O | < 4.00 | < 4.00 | – | – |
| O=C1/C(=C/c2ccncc2)Oc2cc(O)ccc21 | < 4.00 | < 4.00 | – | – |

| Compound | pIC50 [1] | pIC50 [2] | Ratio IC50 [3] | further results |
| --- | --- | --- | --- | --- |
| Cn1c(=O)c2c(ncn2C)n(C)c1=O [CAFFEINE] | – | – | – | Retention_time [11]: 3.2 min |
| COc1cc2c(cc1OC)C(=O)C(CC1CCN(Cc3ccccc3)CC1)C2 (stereo not given) [DONEPEZIL] | – | – | – | half-life at 2 µM [8]: 76.5 min; remaining at 0.5 h, 2 µM [10]: 76.2% |
| COc1cc(/C=C2\Oc3cc(OCCN(C)C)ccc3C2=O)cc(OC)c1OC | 4.81 | 4.18 | 4.26 | – |
| CCN(CC)C(=O)Oc1ccc2c(c1)O/C(=C\c1ccc(N(CC)CC)cc1)C2=O | < 4.00 | < 4.00 | – | – |
| COc1ccc2c(c1)O/C(=C\c1ccc(OCCN(C)C)cc1)C2=O | 5.71 | 4.59 | 13.1 | – |
| COc1ccc(/C=C2\Oc3cc(OCCN4CCCCC4)ccc3C2=O)cc1 | 6.07 | 5.16 | 8.13 | remaining at 10 min, 2 µM [4]: 53.6%; half-life at 2 µM [5]: 11.2 min; Retention_time: 4.5 min; Papp [6]: 20 ×10⁻⁶ cm/s |
| COc1ccc2c(c1)O/C(=C\c1ccc(N(C)C)cc1)C2=O | 4.30 | 4.50 | 0.63 | – |
| O=C1/C(=C/c2ccc(OCCN3CCCC3)cc2Cl)Oc2cc(O)ccc21 | 6.06 | 5.06 | 9.89 | – |
| COc1ccc2c(c1)O/C(=C\c1ccc(OCCN(C)C)cc1Cl)C2=O | 4.91 | 4.62 | 1.93 | – |
| COc1ccc2c(c1)O/C(=C\c1ccc(OCCCN(C)C)c(Cl)c1)C2=O | 5.79 | 4.67 | 13.4 | – |
| CCN(CC)C(=O)Oc1ccc2c(c1)O/C(=C\c1ccc(N(C)C)cc1)C2=O | < 4.00 | < 4.00 | – | – |
| C[C@]12CC[C@H]3[C@@H](CCC4=CC(=O)CC[C@@]43C)[C@@H]1CC[C@@H]2O [TESTOSTERONE] | – | – | – | remaining at 10 min, 2 µM [4]: < 0.001%; half-life at 2 µM [5]: 0.48 min |
| COc1ccc2c(c1)O/C(=C\c1ccc(O)cc1)C2=O | < 4.00 | < 4.00 | – | – |
| CN(C)CCCOc1ccc(/C=C2\Oc3cc(O)ccc3C2=O)cc1 | 5.10 | < 4.00 | – | – |
| COc1ccc2c(c1)O/C(=C\c1ccc(OCCN3CCCCC3)cc1Cl)C2=O | 6.29 | 4.94 | 22.2 | – |
| COc1ccc2c(c1)O/C(=C\c1ccc(OCCN3CCCCC3)c(Cl)c1)C2=O | 6.80 | 5.10 | 49.4 | remaining at 10 min, 2 µM [4]: 59.5%; half-life at 2 µM [5]: 13.4 min; Retention_time: 3.4 min; Papp [6]: 12.2 ×10⁻⁶ cm/s |
| CCN(CC)C(=O)Oc1ccc2c(c1)O/C(=C\c1ccc(OCCCN(C)C)cc1)C2=O | 5.48 | 5.21 | 1.85 | – |
| COc1cc(/C=C2\Oc3cc(OCCN4CCCC4)ccc3C2=O)cc(OC)c1OC | 6.19 | 4.93 | 18.2 | – |
| COc1ccc(/C=C2\Oc3cc(OCCN4CCCC4)ccc3C2=O)cc1 | 5.93 | 5.14 | 6.1 | – |
| COc1ccc2c(c1)O/C(=C\c1ccc(OCCCN(C)C)cc1)C2=O | 5.61 | 4.52 | 12.5 | – |
| O=C1/C(=C/c2ccc(OCCN3CCCC3)cc2)Oc2cc(O)ccc21 | 5.49 | < 4.00 | – | – |
| COc1ccc2c(c1)O/C(=C\c1ccc(OCCN3CCCCC3)cc1)C2=O | 6.46 | 5.05 | 25.5 | remaining at 10 min, 2 µM [4]: 52.1%; half-life at 2 µM [5]: 10.9 min; Retention_time: 4.5 min; Papp [6]: 20 ×10⁻⁶ cm/s |

Reference: ChEMBL document CHEMBL3414445, “Blood-brain barrier permeable anticholinesterase aurones: synthesis, structure-activity relationship, and drug-like properties” (Eur J Med Chem, 2015)
